Legend:
[1] = system: Pseudomonas aeruginosa; assay: Antibacterial activity against Pseudomonas aeruginosa 1042 assessed as growth inhibition; format: functional
Summary of the method: (§1)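 Broth MIC by the standard microtiter technique in unbuffered Mueller-Hinton broth.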

[2] = system: Salmonella paratyphi; assay: Antibacterial activity against Salmonella paratyphi ATCC 12176 assessed as growth inhibition by two-fold agar dilution method; format: functional, Salmonella enterica subsp. enterica serovar Paratyphi A; settings: Salmonella enterica
Summary of the method: (§2)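 Twofold agar dilution on Trypticase soy agar buffered to pH 6.0. MIC reported in μg/mL.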

[3] = system: Pseudomonas aeruginosa; assay: Antibacterial activity against Pseudomonas aeruginosa HH 63 assessed as growth inhibition by two-fold agar dilution method; format: functional
Summary of the method: (§3)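 MIC (μg/mL) by twofold agar dilution on Trypticase soy agar buffered to pH 6.0.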

[4] = system: Klebsiella aerogenes; assay: Antibacterial activity against Enterobacter aerogenes ATCC 13048 assessed as growth inhibition by two-fold agar dilution method; format: functional; summary of the method: as §3
[5] = system: Pseudomonas aeruginosa; assay: Antibacterial activity against Pseudomonas aeruginosa 647 assessed as growth inhibition; format: functional; summary of the method: as §1
[6] = system: Morganella morganii; assay: Antibacterial activity against indole positive Proteus morganii 179 assessed as growth inhibition by two-fold agar dilution method; format: functional; summary of the method: as §3
[7] = system: Pseudomonas aeruginosa; assay: Antibacterial activity against Pseudomonas aeruginosa 864 assessed as growth inhibition; format: functional; summary of the method: as §1
[8] = system: Pseudomonas aeruginosa; assay: Antibacterial activity against Pseudomonas aeruginosa 1106 assessed as growth inhibition; format: functional; summary of the method: as §1
[9] = system: Staphylococcus aureus; assay: Antibacterial activity against penicillin G resistant Staphylococcus aureus HH 127 assessed as growth inhibition by two-fold agar dilution method; format: functional; summary of the method: as §2
[10] = system: Pseudomonas aeruginosa; assay: Antibacterial activity against Pseudomonas aeruginosa 1062 assessed as growth inhibition; format: functional; summary of the method: as §1
[11] = system: Escherichia coli; assay: Antibacterial activity against Escherichia coli 12140 infected in sc dosed mouse administered at 1 to 5 hrs measured for 3 days; format: functional; settings: Escherichia coli, 12140, sc; read-out: PD50
Summary of the method: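 Mice infected intraperitoneally with about 2×10^3 organisms per mouse of E. coli 12140 culture diluted in 5% hog gastric mucin, giving uniformly lethal infection. Fourfold dilutions given subcutaneously in equally divided portions at 1 and 5 h postinfection, five groups per compound. Survivors observed 3 days. PD50 is total dose (mg/kg) protecting 50%, calculated by Litchfield–Wilcoxon method.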

[12] = system: Pseudomonas aeruginosa; assay: Antibacterial activity against Pseudomonas aeruginosa 1504 assessed as growth inhibition; format: functional; summary of the method: as §1
[13] = system: Escherichia coli; assay: Antibacterial activity against Escherichia coli 12140 assessed as growth inhibition by two-fold agar dilution method; format: functional; summary of the method: as §3
[14] = system: Klebsiella pneumoniae; assay: Antibacterial activity against Klebsiella pneumoniae 4200 assessed as growth inhibition by two-fold agar dilution method; format: functional; summary of the method: as §3
[15] = system: Pseudomonas aeruginosa; assay: Antibacterial activity against Pseudomonas aeruginosa 1063 assessed as growth inhibition; format: functional; summary of the method: as §1
[16] = system: Pseudomonas aeruginosa; assay: Antibacterial activity against Pseudomonas aeruginosa 219 assessed as growth inhibition; format: functional; summary of the method: as §1

Structure (SMILES) | MIC [1] [µg/mL] | MIC [2] [µg/mL] | MIC [3] [µg/mL] | MIC [4] [µg/mL] | MIC [5] [µg/mL] | MIC [6] [µg/mL] | MIC [7] [µg/mL] | MIC [8] [µg/mL] | MIC [9] [µg/mL] | MIC [10] [µg/mL] | ED50 [11] [mg/kg] | MIC [12] [µg/mL] | MIC [13] [µg/mL] | MIC [14] [µg/mL] | MIC [15] [µg/mL] | MIC [16] [µg/mL]
Cn1nnnc1SCC1=C(C(=O)[O-])N2C(=O)[C@@H](NC(=O)C(NC(=O)CSCC(=O)[O-])c3ccccc3)[C@H]2SC1.[Na+].[Na+] (stereo partly drawn) | > 500 | 3.1 | > 200 | 3.1 | > 500 | 1.6 | > 500 | > 500 | 3.1 | 500 | 50 | 500 | 6.3 | 3.1 | > 500 | 500
Cn1nnnc1SCC1=C(C(=O)[O-])N2C(=O)[C@@H](NC(=O)C(NC(=O)C3OC3C(=O)[O-])c3ccccc3)[C@H]2SC1.[Na+].[Na+] (mixture of isomers) | 63 | 1.6 | 50 | 1.6 | 63 | 0.4 | 500 | 500 | 6.3 | 63 | 7 | 63 | 0.8 | 0.8 | 500 | 125
Cn1nnnc1SCC1=C(C(=O)[O-])N2C(=O)[C@@H](NC(=O)C(NC(=O)[C@H]3C[C@H]3C(=O)[O-])c3ccccc3)[C@H]2SC1.[Na+].[Na+] (mixture of isomers) | 250 | 3.1 | 200 | 6.3 | 125 | 6.3 | 500 | > 500 | 6.3 | 250 | 25 | 125 | 6.3 | 3.1 | 500 | 125

— ChEMBL document CHEMBL3271935, “Synthesis and biological activity of some broad-spectrum N-acylphenyglycine cephalosporins” (1977)
